The assay addresses T1, Menin (Homo sapiens, UniProt O00255).
T1 sequence (O00255 whole entry): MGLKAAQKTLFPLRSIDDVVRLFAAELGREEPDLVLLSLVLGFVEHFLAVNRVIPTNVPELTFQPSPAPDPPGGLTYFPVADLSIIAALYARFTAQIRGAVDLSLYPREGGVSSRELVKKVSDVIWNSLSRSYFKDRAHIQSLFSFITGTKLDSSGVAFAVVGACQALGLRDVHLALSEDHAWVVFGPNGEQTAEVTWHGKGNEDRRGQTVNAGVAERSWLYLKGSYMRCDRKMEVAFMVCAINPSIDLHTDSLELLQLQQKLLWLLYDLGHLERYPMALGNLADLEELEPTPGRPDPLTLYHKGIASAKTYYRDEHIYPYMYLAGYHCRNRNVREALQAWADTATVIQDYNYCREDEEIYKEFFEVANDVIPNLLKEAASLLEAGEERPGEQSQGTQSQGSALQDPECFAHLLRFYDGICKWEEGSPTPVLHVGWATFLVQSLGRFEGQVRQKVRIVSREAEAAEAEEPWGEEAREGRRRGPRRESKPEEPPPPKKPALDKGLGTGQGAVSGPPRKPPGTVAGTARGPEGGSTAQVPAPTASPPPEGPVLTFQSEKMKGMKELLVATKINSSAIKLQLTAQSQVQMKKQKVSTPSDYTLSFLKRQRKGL
The assay can be described thus: Binding affinity to menin (unknown origin) after 60 mins by fluorescence polarization assay. The procedure, abridged: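 Competitive FP with fluorescein-labeled peptide tracers. Compound in DMSO (2% final) was added to a preincubated menin/tracer complex in 100 mM potassium phosphate pH 7.5 with 100 μg/mL bovine γ-globulin and 0.02% sodium azide. Menin/tracer/detergent were 30 nM/3 nM/0.005% Triton X-100 or 3 nM/2 nM/0.02% Tween-20. Ki was derived from the fitted IC50, probe Kd and assay concentrations.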
On the technique in general: Fluorescence polarisation rises when a labelled molecule tumbles more slowly, as on binding a larger partner.

In ChEMBL document CHEMBL2311406, “Structure-based design of high-affinity macrocyclic peptidomimetics to block the menin-mixed lineage leukemia 1 (MLL1) protein-protein interaction” (J Med Chem, 2013) one finds IC50 and Ki data, which are given here for one compound.

The structures appear in SMILES notation. *1 amine or outer side, *2 acyl side, *3 side chain or, on linkers, in order; H or OH if unused. Where a SMILES comes first, the peptide text is derived from it. Bridges are numbered along the chain shown (N, C = ends). [ ]: non-standard residue; d: D form. hhhhLys = O=C([C@H](CCCCCCCCN[*:3])N[*:1])[*:2]; X1 = CCc1cccc(C[C@H](N[*:1])C(=O)[*:2])c1; Ac4c = NC1(C(=O)O)CCC1

As to `CCc1cccc(C[C@@H]2NC(=O)[C@@H](N)CCCCCCCCNC(=O)[C@@H]3CCCN3C(=O)[C@H](CCCNC(=N)N)NC(=O)C3(CCC3)NC(=O)[C@@H]3CCCN3C2=O)c1` (H-[hhhhLys][X1]P[Ac4c]RP; lactam 1-C), the IC50 – broadly, the concentration needed to halve the response being measured – came out at 4.61 µM and the Ki (as a rule, a measure of affinity in units of concentration, obtained from inhibition or displacement) is 1.33 µM.
